# Screening data from PubChem BioAssay.
# The list is not random: actives were taken first. Their share in the collection is about 2.4%.
# HSV augment – increases HSV replication in cells; HSV replication augmentation in cells, fold increase; maximum fold increase; 220,000 compounds, 0.005% hits; AID 1956; in the data active = maximum fold increase above about 1.5; inconclusive = no clear call, values can overlap the other calls; tested in PC3 cells
# Insulin prom inh – TRM-6 insulin promoter activity inhibition; inhibition, % at 2 µM; TRM-6 cells (human fetal islet line), insulin promoter-eGFP reporter, imaging; reporter expression induced with tamoxifen; 130,000 compounds, 0.9% hits;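 active = inhibition above the mean plus 3 SD, with well images judged a real hit on visual review, cut at about 60% in these data, passing the limit was not always enough; inconclusive = inhibition over the cutoff but images rejected on review; inactive = inhibition not above the cutoff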
# ROMK primary – modulates human ROMK potassium channel activity; B-score at 10 µM; Tet-inducible ROMK, thallium flux fluorescence; actives lie on both sides; P48048; 130,000 compounds, 2% hits; AID 1918;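 active = signal ratio slope over the read window, or its plate-corrected B-score, at least 3 SD from the plate mean, either direction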;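 note: B-score of the F/F0 ratio slope over 7 to 12 s after thallium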
# Target sequence (P48048 whole entry, looked up): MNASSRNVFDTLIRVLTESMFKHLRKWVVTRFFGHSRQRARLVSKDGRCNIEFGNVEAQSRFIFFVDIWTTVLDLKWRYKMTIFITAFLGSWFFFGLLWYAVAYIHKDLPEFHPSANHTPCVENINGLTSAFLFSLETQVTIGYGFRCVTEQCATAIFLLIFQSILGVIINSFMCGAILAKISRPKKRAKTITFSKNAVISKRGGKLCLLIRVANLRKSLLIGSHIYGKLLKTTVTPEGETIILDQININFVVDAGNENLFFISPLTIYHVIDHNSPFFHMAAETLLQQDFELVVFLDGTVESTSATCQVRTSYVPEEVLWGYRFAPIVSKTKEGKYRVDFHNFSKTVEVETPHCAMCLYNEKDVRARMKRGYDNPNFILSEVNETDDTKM
# MT stabilize HCS – stabilizes microtubules in HeLa cells; AID 2205; 200,000 compounds, 0.83% hits; % tubulin-high responders, % at 10 µM; HeLa tubulin immunostaining HCS, 24 h; share of cells brighter than vehicle mean+2SD;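 active = plate Z-score above 3 for both tubulin-high and condensed-nucleus cell shares, with cell loss under 80%, at 10 µM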;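 note: anti alpha tubulin signal scored within the nucleus-defined area of each cell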
# bCat nuc transl – beta-catenin nuclear translocation modulation | HeLa beta-catenin nuclear translocation, immunofluorescence imaging | nuclear translocation activity, % at 5 µM | 190,000 compounds, 0.3% hits | AID 1665;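 active = nuclear translocation activity above 50% at 5 µM, with a well cell count of 50 or more; inconclusive = wells under 50 cells across six images, flagged as toxic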;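 note: per-cell ratio of nuclear to cytoplasmic median beta-catenin stain intensity; plate controls were DMSO negative control for no effect and GSK-3 inhibitor IX positive control for full effect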
#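 Test system: HeLa cells, endogenous beta-catenin; Compound: single 5 µM dose plus 0.02–20 µM confirmation series; Times: compound exposure 24 h at 37°C; Signal: fluorescence imaging of beta-catenin antibody stain plus DAPI; Read-out: % activation, nuclear-to-cytoplasmic median beta-catenin signal ratio per cell.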
# ROMK hit retest – retested hit modulating human ROMK potassium channel | shares compounds with ROMK primary | ROMK thallium flux, fluorescence ratio; active compounds read low | normalized thallium flux (F/F0 slope) at 10 µM | 3,000 compounds, 54% hits | AID 1917;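 active = Flux at 10 µM at least 3 SD below or above vehicle control mean in one or both replicates; inconclusive = no clear call, values can overlap the other calls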
# * = called active by the depositor; i = inactive; ? = inconclusive; . = no result shown.
SMILES,HSV augment,Insulin prom inh,ROMK primary,MT stabilize HCS,bCat nuc transl,ROMK hit retest
COc1ccccc1-c1cc(C(=O)Nc2cccnc2)no1,.,.,5.1*,24*,70*,0.081
COc1ccc(/C=N/n2c(SC)nnc2-c2ccccc2)c(OC)c1OC,i,29,3.4*,11,92*,0.08
C/C(=N\NC(=O)COc1ccc(C)cc1[N+](=O)[O-])c1cccs1,i,9,-2.6*,3,2,0.081
Cc1ccc2nsnc2c1S(=O)(=O)NCCc1c(C)[nH]c2ccc(F)cc12,i,.,-0.89,1,.,.
O=c1c2ccccc2sn1-c1ccc(S(=O)(=O)N2CCCCC2)cc1,i,28,.,3,.,.
O=C(COC(=O)CCSc1ccc(Cl)cc1)NCCc1ccccc1,i,.,.,2,-2,.
O=C1CC(c2cccnc2)c2cc3c(cc2N1)OCO3 (stereo unspecified),i,.,.,4,-2,.
O=C(Nc1ccc(O)c(-c2nc3ccccc3o2)c1)C1(c2ccc(Br)cc2)CCCC1,i,.,.,5,4,0.079
CN(C)S(=O)(=O)c1ccc(C(=O)Nc2nc(-c3ccccc3)c(C(=O)c3ccccc3)s2)cc1,i,40,1.2*,6,-1,0.09
Cc1ccc(-n2nnnc2Sc2ccc(S(=O)(=O)NCCN(C)C)cc2[N+](=O)[O-])cc1,i,-8,-3.5*,3,6,0.057*
O=C(CSc1nnc(Cn2c(=O)sc3ccccc32)n1CCc1ccccc1)N1CCCC1,.,.,.,4,-2,0.078
COC(=O)C(=C/C=C/c1ccco1)C(=O)OC,i,.,.,.,0,.
Cc1ccccc1OCC(O)CN1CCN(CCN2C(=O)c3cccc4cccc(c34)C2=O)CC1 (stereo unspecified),i,.,.,3,0,.
Cc1ccc(C)c(Nc2nc3nonc3nc2N2CCOCC2)c1,.,-25,-3.5*,3,0,?
CSCCC(=O)N1C(C)CCCC1C(=O)O (stereo unspecified),i,-12,.,2,2,.
CN(C)c1ccc(/C=C/c2cc[n+](C)cc2)cc1,.,-174,-7.3*,3,.,0.044*
O=C(O)c1ccc(Cn2cnc3scc(-c4ccccc4)c3c2=O)cc1,i,-76,-6*,5,1,0.055*
C=CCNc1nc(-c2ccc(O)c(C(N)=O)c2)cs1,i,10,0.6,1,-4,0.082
CC(C)NC(=O)c1ccc(C(C)C)cc1,i,.,.,.,-1,.
CCC(C)(C)c1ccc(OCCCC[n+]2cccc(C)c2)c(C(C)(C)CC)c1,i,-11,-4.1*,79,.,0.047*
CNC(=O)/C(C#N)=C/c1c(N(Cc2ccccc2)Cc2ccccc2)nc2c(C)cccn2c1=O,i,.,.,1,0,0.059*
CC(OC(=O)C1=NNC(=O)CC1)C(=O)Nc1ncc(Cl)cc1Cl (stereo unspecified),i,48,0.00023,2,-3,.
COc1ccc(CCNC(=O)CCc2ccc(S(=O)(=O)NCC(C)C)cc2)cc1OC,i,.,0.7,2,0,.
O=C1c2[nH]nc(-c3ccccc3O)c2C(c2cccc(Cl)c2)N1CC1CCCO1 (stereo unspecified),.,.,-2.4*,3,0,0.052*
O=C(C1CCN(S(=O)(=O)c2cccc3cccnc23)CC1)N1CCN(c2ccccc2)CC1,i,-10,.,2,2,.
SMILES,HSV augment,Insulin prom inh,ROMK primary,MT stabilize HCS,bCat nuc transl,ROMK hit retest
O=C(CCCC(=O)N1CCN(c2ccc([N+](=O)[O-])cc2)CC1)c1ccccc1,i,28,-3.2*,5,-7,0.058*
C=CCN1C=CC(=CC=C(C#N)C#N)C=C1,.,.,-7.5*,.,9,0.034*
CC(=O)c1ccc(NC(=S)NNC(=O)c2ccncc2)cc1,i,.,.,9,1,.
CCn1c(=O)cc(SCC(=O)NCc2ccco2)c2ccccc21,i,.,3.5*,46*,55*,0.085
COc1ccccc1-c1cc(C(=O)N2CCN(c3ccccc3OC)CC2)no1,i,.,3.3*,36,1,0.085
Cc1cc(C)c(OCCNC(=O)c2ccccc2Sc2ccccc2C#N)c(C)c1,i,-43,.,1,1,.
CC1(C)CC2(CCO1)C(Nc1ccccc1)=NC(=S)N2c1ccccc1 (stereo unspecified),i,.,-0.66,.,0,.
CCC(C)C(NC(=O)/C(=C\c1ccccc1)NC(=O)c1ccc(OC)cc1)C(=O)O (stereo unspecified),i,.,0.047,5,1,.
Cc1cccc(OCC(=O)N/N=C/c2cc([N+](=O)[O-])ccc2N2CCOCC2)c1,i,0,0.81,2,1,.
Cc1sc(NC(=S)NC(=O)c2ccco2)c(C#N)c1C,i,.,0.92,5,-6,.
COc1cc(C(=O)N/N=C/c2sccc2C)cc(OC)c1OC,i,-233,5.1*,12*,85*,?
COc1ccc(NS(=O)(=O)c2ccc(N3CCCC3=O)cc2)cn1,i,7,2.3*,11,-1,0.081
CCCCOc1ccc(CSCCN=C(N)N)cc1,i,.,-3.4*,9,3,0.054*
CCc1cc2c(nc1CC)CCN(CC/C(C)=N/OC[C@H]1O[C@H](c3ccccc3)C=C[C@@H]1Oc1ccc(OC)cc1)C2,.,-124,-4.7*,4,-2,0.054*
CN(C)c1ccc(/C=C/c2cc[n+]([O-])cc2)cc1,i,.,.,6,-6,.
Clc1cccc(-c2ccc(C=Nc3ccc(N4CCOCC4)cc3)o2)c1,i,.,0.61,2,0,.
O=C(Cn1ncc2c(=O)oc3ccccc3c21)Nc1nc2ccccc2s1,i,-244,.,3,1,.
C/C(=C\c1ccccc1)C(=O)Nc1nccs1,i,.,1.1*,5,0,?
CCOc1c(Cl)cc(C(=O)Nc2ccccc2C(=O)O)cc1Cl,i,-14,-3.6*,2,-4,0.054*
COc1ccc(C(=O)C2CCCN(S(=O)(=O)c3cccnc3)C2)c(C)c1 (stereo unspecified),i,.,-8.6*,2,-1,0.075
COCc1cc(C)nc(SCC[N+](C)(C)CC(=O)Nc2cccc(C(F)(F)F)c2)c1C#N,i,-13,-2.6*,4,4,0.059*
O=C(Nc1ccc2c(c1)OCO2)c1ccc(Br)c(S(=O)(=O)N2CCCC2)c1,i,-12,-2.9*,4,-3,0.066*
CN(/C=C/C(=C\C=[N+](C)c1ccccc1)OCCCS(=O)(=O)[O-])c1ccccc1,i,.,-3.1*,5,0,0.061*
